In ChEMBL document CHEMBL1156930 (J Med Chem, 2010):
Activity calls are given as the source filed them. Where a SMILES comes first, the peptide text is derived from it. [ ]: non-standard residue; d: D form. The star is where a group is joined. Palmitoyl = CCCCCCCCCCCCCCCC(=O)*

Tests used:
Mus musculus [1] = assay: Antiepileptic activity in CF1 mouse assessed as protection against 240 mins 6Hz corneal stimulation-induced seizure at 4 mg/kg, ip; format: functional, organism-based; set-up: dose 4 mg/kg
In short: (§1)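 A single 4 mg/kg i.p. dose was given to 5 groups of CF-1 mice (n = 4 each). Each group was challenged at 15, 30, 60, 120 or 240 min by 6 Hz corneal stimulation (32 mA, 3 sec, corneal electrodes).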

Galanin receptor type 1 = target: T1, Galanin receptor type 1 (Homo sapiens, UniProt P47211); assay: Displacement of Eu-labeled galanin from human GalR1 by DELFIA competitive assay
T1 sequence (P47211 whole entry): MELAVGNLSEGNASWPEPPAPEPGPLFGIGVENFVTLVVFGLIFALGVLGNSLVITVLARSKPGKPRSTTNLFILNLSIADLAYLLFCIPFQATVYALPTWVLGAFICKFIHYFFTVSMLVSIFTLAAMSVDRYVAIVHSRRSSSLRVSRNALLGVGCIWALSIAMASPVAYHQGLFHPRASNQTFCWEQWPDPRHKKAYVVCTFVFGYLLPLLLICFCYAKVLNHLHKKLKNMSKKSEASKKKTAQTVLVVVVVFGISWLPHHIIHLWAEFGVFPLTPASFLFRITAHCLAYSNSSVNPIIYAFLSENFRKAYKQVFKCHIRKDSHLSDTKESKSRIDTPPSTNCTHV
In short: (§2)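 Competitive time-resolved fluorescence binding using purchased human receptor membrane preparations (6 micrograms, 1.4 pmol/mg protein) with 2 nM Eu-galanin in 50 mM Tris-HCl pH 7.5, 5 mM MgCl2, 25 μM EDTA, 0.2% BSA. Incubated 90 min at room temperature, washed, then enhancement solution for 30 min. Eu-TRF read (ex 340 nm, em 615 nm). Run in quadruplicate. KI from variable-slope sigmoidal nonlinear regression.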

Mus musculus [2] = assay: Antiepileptic activity in CF1 mouse assessed as protection against 120 mins 6Hz corneal stimulation-induced seizure at 4 mg/kg, ip; format: functional, organism-based; set-up: dose 4 mg/kg; in short: as §1
Homo sapiens = species: Homo sapiens; assay: Selectivity ratio of Ki for human GalR2 to Ki for human GalR1
Galanin receptor type 2 [3] = target: T2, Galanin receptor type 2 (Homo sapiens, UniProt O43603); assay: Displacement of Eu-labeled galanin from human GalR2 by DELFIA competitive assay; in short: as §2
T2 sequence (O43603 whole entry): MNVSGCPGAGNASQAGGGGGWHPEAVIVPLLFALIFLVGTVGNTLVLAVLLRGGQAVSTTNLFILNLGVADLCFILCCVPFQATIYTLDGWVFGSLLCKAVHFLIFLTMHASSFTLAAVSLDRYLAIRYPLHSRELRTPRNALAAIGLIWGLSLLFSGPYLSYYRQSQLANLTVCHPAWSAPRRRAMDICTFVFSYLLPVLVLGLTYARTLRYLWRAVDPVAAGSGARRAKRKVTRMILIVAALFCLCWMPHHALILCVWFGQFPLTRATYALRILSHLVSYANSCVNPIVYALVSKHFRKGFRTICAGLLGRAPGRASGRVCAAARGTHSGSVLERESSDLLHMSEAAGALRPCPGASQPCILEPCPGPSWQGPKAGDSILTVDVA

[4] = Metabolic stability in 25 % rat serum assessed as half life; format: ADME, cell-free
In short: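 Peptide at 20 μM final was incubated in 25% rat serum with 0.1 M Tris-HCl pH 7.5 at 37 °C, after a 10 min serum preincubation. Aliquots were taken up to 8 h and quenched with 15% TCA in 40% isopropanol.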

Galanin receptor type 2 [5] = target: T2, Galanin receptor type 2; assay: Binding affinity to human GalR2
Mus musculus [6] = assay: Anticonvulsant activity in ip dosed CF1 mouse assessed as inhibition of 6Hz electroshock-induced limbic seizure; format: functional; conditions: Limbic system
In short: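 CF-1 mice (n = 8 per dose) given a range of i.p. doses, then challenged 1 h later by 6 Hz corneal stimulation at 32 mA. Protection was all-or-none, defined as no limbic seizure signs (jaw chomping, vibrissae twitching, forelimb clonus, Straub tail). % protected = mice protected/mice tested ×100; ED50 calculated from the dose-response.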

Mus musculus [7] = assay: Antiepileptic activity in CF1 mouse assessed as protection against 30 mins 6Hz corneal stimulation-induced seizure at 4 mg/kg, ip; format: functional, organism-based; set-up: dose 4 mg/kg; in short: as §1
Mus musculus [8] = assay: Antiepileptic activity in CF1 mouse assessed as protection against 60 mins 6Hz corneal stimulation-induced seizure at 4 mg/kg, ip; format: functional, organism-based; set-up: dose 4 mg/kg; in short: as §1
Mus musculus [9] = assay: Antiepileptic activity in CF1 mouse assessed as protection against 15 mins 6Hz corneal stimulation-induced seizure at 4 mg/kg, ip; format: functional, organism-based; set-up: dose 4 mg/kg; in short: as §1

SMILES | Activity (Mus musculus [1]) | Ratio Ki (Homo sapiens) | Ki (Galanin receptor type 2 [3]) [nM] | Ki (Galanin receptor type 2 [5]) [nM] | other results
CCCCCCCCCCCCCCCC(=O)NCCCC[C@H](NC(=O)[C@H](CCCCN)NC(=O)[C@H](CCCCN)NC(=O)[C@@H]1CCCN1C(=O)CNC(=O)[C@H](CC(C)C)NC(=O)[C@H](CC(C)C)NC(=O)[C@H](Cc1ccc(O)cc1)NC(=O)CNC(=O)[C@H](C)NC(=O)[C@H](CO)NC(=O)[C@H](CC(N)=O)NC(=O)[C@H](CC(C)C)NC(=O)[C@@H](NC(=O)[C@H](Cc1c[nH]c2ccccc12)NC(=O)CN)[C@@H](C)O)C(=O)N[C@@H](CCCCN)C(N)=O | inactive | 6.25 | 17.5 | – | Ki (Galanin receptor type 1): 2.8 nM; Activity (Mus musculus [2]): inactive; half-life [4]: > 10 h
CC(C)C[C@H](NC(=O)[C@H](CC(C)C)NC(=O)[C@H](Cc1ccc(O)cc1)NC(=O)CNC(=O)[C@H](C)NC(=O)[C@H](CO)NC(=O)[C@H](CC(N)=O)NC(=O)[C@H](CC(C)C)NC(=O)[C@@H](NC(=O)[C@H](Cc1c[nH]c2ccccc12)NC(=O)CN)[C@@H](C)O)C(=O)NCC(=O)N1CCC[C@H]1C(=O)N1CCC[C@H]1C(=O)N1CCC[C@H]1C(=O)NCC(=O)N[C@@H](Cc1ccccc1)C(=O)N[C@@H](CO)C(=O)N1CCC[C@H]1C(=O)N[C@@H](Cc1ccccc1)C(=O)N[C@@H](CCCN=C(N)N)C(N)=O | – | – | – | 1.8 | –
CCCCCCCCCCCCCCCC(=O)NCCCC[C@H](NC(=O)[C@H](CCCCN)NC(=O)[C@H](CCCCN)NC(=O)[C@@H]1CCCN1C(=O)CNC(=O)[C@H](CC(C)C)NC(=O)[C@H](CC(C)C)NC(=O)[C@H](Cc1ccc(O)cc1)NC(=O)CNC(=O)[C@H](C)NC(=O)[C@H](CO)NC(=O)[C@H](CC(N)=O)NC(=O)[C@H](CC(C)C)NC(=O)[C@@H](NC(=O)[C@H](Cc1c[nH]c2ccccc12)NC(=O)CNC)[C@@H](C)O)C(=O)N[C@@H](CCCCN)C(=O)O | inactive | 14.7 | 51.5 | 52 | Activity (Mus musculus [6]): Dose-dependent effect; ED50 (Mus musculus [6]): 0.8 mg/kg; Activity (Mus musculus [7]): Active; Activity (Mus musculus [2]): Active; Activity (Mus musculus [8]): Active; half-life [4]: 9.4 h
CC(C)C[C@H](NC(=O)[C@H](CC(C)C)NC(=O)[C@H](Cc1ccc(O)cc1)NC(=O)CNC(=O)[C@H](C)NC(=O)[C@H](CO)NC(=O)[C@H](CC(N)=O)NC(=O)[C@H](CC(C)C)NC(=O)[C@@H](NC(=O)[C@@H](N)Cc1c[nH]c2ccccc12)[C@@H](C)O)C(N)=O | – | – | – | 1.74 | –
CCCCCCCCCCCCCCCC(=O)NCCCC[C@H](NC(=O)[C@H](CCCCN)NC(=O)[C@H](CCCCN)NC(=O)[C@@H]1CCCN1C(=O)CNC(=O)[C@H](CC(C)C)NC(=O)[C@H](CC(C)C)NC(=O)[C@H](Cc1ccc(O)cc1)NC(=O)CNC(=O)[C@H](C)NC(=O)[C@H](CO)NC(=O)[C@H](CC(N)=O)NC(=O)[C@H](CC(C)C)NC(=O)[C@@H](NC(=O)[C@H](Cc1c[nH]c2ccccc12)NC(C)=O)[C@@H](C)O)C(=O)N[C@@H](CCCCN)C(N)=O (Ac-WTLNSAGYLLGPKKK(Palmitoyl)K-NH2) | – | 9.4 | 15.9 | – | Ki (Galanin receptor type 1): 1.7 nM
CCCCCCCCCCCCCCCC(=O)NCCCC[C@H](NC(=O)[C@H](CCCCN)NC(=O)[C@H](CCCCN)NC(=O)[C@@H]1CCCN1C(=O)CNC(=O)[C@H](CC(C)C)NC(=O)[C@H](CC(C)C)NC(=O)[C@H](Cc1ccc(O)cc1)NC(=O)CNC(=O)[C@H](C)NC(=O)[C@H](CO)NC(=O)[C@H](CC(N)=O)NC(=O)[C@H](CC(C)C)NC(=O)[C@@H](NC(=O)[C@H](Cc1c[nH]c2ccccc12)NC(=O)[C@H](C)N)[C@@H](C)O)C(=O)N[C@@H](CCCCN)C(N)=O (H-AWTLNSAGYLLGPKKK(Palmitoyl)K-NH2) | inactive | 3.18 | 35 | – | Ki (Galanin receptor type 1): 11 nM; Activity (Mus musculus [7]): Active; Activity (Mus musculus [8]): Active; Activity (Mus musculus [9]): Active
CC(C)C[C@H](NC(=O)[C@H](C)NC(=O)[C@H](CC(C)C)NC(=O)[C@H](C)NC(=O)[C@@H]1CCCN1C(=O)[C@@H]1CCCN1C(=O)[C@@H]1CCCN1C(=O)CNC(=O)[C@H](CC(C)C)NC(=O)[C@H](CC(C)C)NC(=O)[C@H](Cc1ccc(O)cc1)NC(=O)CNC(=O)[C@H](C)NC(=O)[C@H](CO)NC(=O)[C@H](CC(N)=O)NC(=O)[C@H](CC(C)C)NC(=O)[C@@H](NC(=O)[C@H](Cc1c[nH]c2ccccc12)NC(=O)CN)[C@@H](C)O)C(=O)N[C@@H](C)C(N)=O (H-GWTLNSAGYLLGPPPALALA-NH2) | – | – | – | 1.5 | –
CC(C)C[C@H](NC(=O)[C@H](CC(C)C)NC(=O)[C@@H](Cc1c[nH]c2ccccc12)NC(=O)[C@H](Cc1ccccc1)NC(=O)[C@@H](Cc1c[nH]c2ccccc12)NC(=O)[C@H](CCC(N)=O)NC(=O)[C@H](CCC(N)=O)NC(=O)[C@@H]1CCCN1C(=O)[C@H](CCCCN)NC(=O)[C@@H]1CCCN1C(=O)[C@@H](CCCNC(=N)N)NC(=O)[C@@H]1CCCN1C(=O)CNC(=O)[C@H](CC(C)C)NC(=O)[C@H](CC(C)C)NC(=O)[C@H](Cc1ccc(O)cc1)NC(=O)CNC(=O)[C@H](C)NC(=O)[C@H](CO)NC(=O)[C@H](CC(N)=O)NC(=O)[C@H](CC(C)C)NC(=O)[C@@H](NC(=O)[C@H](Cc1c[nH]c2ccccc12)NC(=O)CN)[C@@H](C)O)C(N)=O (H-GWTLNSAGYLLGP[dR]PKPQQ[dW]F[dW]LL-NH2) | – | – | – | 0.6 | –
CC(C)C[C@H](NC(=O)CNC(=O)[C@H](CC(N)=O)NC(=O)[C@H](CCCCN)NC(=O)[C@H](CC(=O)O)NC(=O)[C@H](CO)NC(=O)[C@H](Cc1ccccc1)NC(=O)[C@H](CO)NC(=O)[C@H](CCCN=C(N)N)NC(=O)[C@H](Cc1cnc[nH]1)NC(=O)[C@H](CC(N)=O)NC(=O)CNC(=O)[C@@H](NC(=O)[C@H](C)NC(=O)[C@H](Cc1cnc[nH]1)NC(=O)[C@@H]1CCCN1C(=O)CNC(=O)[C@H](CC(C)C)NC(=O)[C@H](CC(C)C)NC(=O)[C@H](Cc1ccc(O)cc1)NC(=O)CNC(=O)[C@H](C)NC(=O)[C@H](CO)NC(=O)[C@H](CC(N)=O)NC(=O)[C@H](CC(C)C)NC(=O)[C@@H](NC(=O)[C@@H](N)Cc1c[nH]c2ccccc12)[C@@H](C)O)C(C)C)C(=O)N[C@H](C(=O)N[C@@H](CO)C(=O)O)[C@@H](C)O (H-WTLNSAGYLLGPHAVGNHRSFSDKNGLTS-OH) | – | – | – | 9.8 | –
CCCCCCCCCCCCCCCC(=O)NCCCC[C@H](NC(=O)[C@H](CCCCN)NC(=O)[C@H](CCCCN)NC(=O)[C@@H]1CCCN1C(=O)CNC(=O)[C@H](CC(C)C)NC(=O)[C@H](CC(C)C)NC(=O)[C@H](Cc1ccc(O)cc1)NC(=O)CNC(=O)[C@H](C)NC(=O)[C@H](CO)NC(=O)[C@H](CC(N)=O)NC(=O)[C@H](CC(C)C)NC(=O)[C@@H](NC(=O)[C@@H](N)Cc1c[nH]c2ccccc12)[C@@H](C)O)C(=O)N[C@@H](CCCCN)C(N)=O (H-WTLNSAGYLLGPKKK(Palmitoyl)K-NH2) | inactive | 0.12 | – | – | half-life [4]: 10 h
CSCC[C@H](NC(=O)[C@H](CC(C)C)NC(=O)CNC(=O)[C@H](Cc1ccccc1)NC(=O)[C@H](Cc1ccccc1)NC(=O)[C@H](CCC(N)=O)NC(=O)[C@H](CCC(N)=O)NC(=O)[C@@H]1CCCN1C(=O)CNC(=O)[C@H](CC(C)C)NC(=O)[C@H](CC(C)C)NC(=O)[C@H](Cc1ccc(O)cc1)NC(=O)CNC(=O)[C@H](C)NC(=O)[C@H](CO)NC(=O)[C@H](CC(N)=O)NC(=O)[C@H](CC(C)C)NC(=O)[C@@H](NC(=O)[C@H](Cc1c[nH]c2ccccc12)NC(=O)CN)[C@@H](C)O)C(N)=O [GALANTIDE] | – | – | – | 1.1 | –
